Legend:
Neuro2A cells [1] = test: Neurite outgrowth assay; format: cell-based, mouse; settings: for optimum neuritogenic concentration: average neurite length; for neurite outgrowth promotion compared to no inhibitor (vehicle): differentiated Neuro2A cells, 48 h post-treatment, 10, 1, 0.1, 0.01 μM
Neuro2A cells [2] = test: Cell viability assay; format: cell-based, mouse; settings: 10 μM, 72 h, MTT assay
Outline: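 Neuro2A cells were kept in DMEM/10% FBS with supplements at 37 °C, 5% CO2, and seeded at 10 000 cells/cm2. After 24 h they were differentiated in 1% FBS and exposed to compounds (10, 1.0, 0.1 μM) for 72 h. MTT was added for 2 h at 37 °C, formazan was dissolved in DMSO and absorbance read at 562 nm. Viability is given relative to vehicle.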

Neuro2A cells [3] = test: Immunoblot of acetylated H3, H4 and tubulin in Neuro2A cells; format: cell-based, mouse; settings: 1 μM, compared to vehicle
Outline: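 Neuro2A cells were exposed to compound or vehicle and harvested in Laemmli buffer; protein was assayed by amido black. Equal protein went on 12% SDS-PAGE, then PVDF transfer. Primaries ran overnight at 4 °C and secondaries 2 h at room temperature, with chemiluminescent detection. Acetylated H3, H4 and tubulin were quantified and compared with vehicle by Student's t-test.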

Zebrafish = test: Social interaction test in chronic unpredictable stress; format: in vivo, Zebrafish (Danio rerio); settings: intraperitoneal
Outline: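 Adult zebrafish were held at 28 ± 2 °C on a 14/10 h light/dark cycle. They then had 7 days of chronic unpredictable stress, two varied stressors daily (restraint, 33/23 °C, isolation, crowding, predator, chasing, alarm pheromone, etc.). Test compound was given at 10, 25 or 50 mg/kg, with fluoxetine 15 mg/kg as reference. Each fish then spent 120 s with an unfamiliar pink zebrafish target. Video was scored manually for latency, interaction time and freezing; n = 15.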

[4] = system: HDAC8 (class I), HDAC4 (class IIa), HDAC6 (class IIb); test: HDACi selectivity assay; format: biochemical, Human; settings: enzymes immunoprecipitated from HeLA cells; 10, 1, 0.1, 0.01, 0.001 μM
[5] = BBB crossing: TLC detection in Zebrafish brain extract; format: in vivo; settings: 25 mg/kg, intraperitoneal injection
Outline: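 Adult zebrafish were dosed with 25 mg/kg test compound or DMSO vehicle. Fish were anaesthetised on ice, and the whole brain was removed and freeze-dried in liquid nitrogen. Brains were ground in HPLC-grade ethyl acetate, sonicated, centrifuged (10 000 rpm, 20 min) and left 20 min to separate the extract. Compound in the extract was detected by TLC.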

[6] = compound 5 at 50 mg dose, vs vehicle-treated group

| SMILES | neurite growth activity and viability above the optimum neuritogenic concentration (Neuro2A cells [1]; Neuro2A cells) | optimum neuritogenic concentration (Neuro2A cells [1]; Neuro2A cells) [µM] | neurite outgrowth promotion compared to no inhibitor (vehicle) (Neuro2A cells [1]) | further results |
| --- | --- | --- | --- | --- |
| O=C(CCCCCc1ccc2c(c1)c1ccccc1n2Cc1ccccc1)NO [Compound 4, 6-(9-Benzyl-9H-carbazol-3-yl)-N-hydroxyhexanamide] | reduced neurite growth activity and viability | 0.1 | significantly more neurite outgrowth promotion |  |
| O=C(CCCCCCCc1ccc2[nH]c3ccccc3c2c1)NO [Compound 5, 8-(9H-Carbazol-3-yl)-N-hydroxyoctanamide] | reduced neurite growth activity and viability | 1 | significantly more neurite outgrowth promotion | neurite outgrowth compared to vorinostat and tubastatin-A (Neuro2A cells [1]; Neuro2A cells, at optimum neuritogenic concentrations): remarkably more neurite outgrowth; cell viability (cytotoxicity) (Neuro2A cells [2]): does not show any observable toxicity; acetylated H3 (Neuro2A cells [3]): significant increase; acetylated H4 (Neuro2A cells [3]): significant increase; acetylated tubulin (Neuro2A cells [3]): significant increase; latency to social interaction (Zebrafish; [6]): not at 50 mg dose; total time spent in interaction zone (Zebrafish; [6]): not at 50 mg dose; HDAC class selectivity [4]: selectivity for class II (class IIa-HDAC4 and class IIb- HDAC6) over class I (HDAC8); crossing of the blood-brain barrier (detection in brain extract by TLC) [5]: crossing the BBB |
| O=C(CCCCC(=NO)c1ccc2c(c1)c1ccccc1n2Cc1ccccc1)NO [Compound 6, 6-(9-Benzyl-9H-carbazol-3-yl)-N-hydroxy-6-(hydroxyimino)hexanamide] | reduced neurite growth activity and viability | 0.01 | significantly more neurite outgrowth promotion |  |
| O=C(CCCCCCC(=NO)c1ccc2c(c1)c1ccccc1n2Cc1ccccc1)NO [Compound 7, 8-(9-Benzyl-9H-carbazol-3-yl)-N-hydroxy-8-(hydroxyimino)octanamide] | reduced neurite growth activity and viability | 0.1 | significantly more neurite outgrowth promotion |  |
| O=C(CCCCc1ccc2c(c1)c1ccccc1n2CC(=O)NO)NO [Compound 8, N-hydroxy-5-(9-(2-(hydroxyamino)-2-oxoethyl)-9H-carbazol-3-yl)pentanamide] | reduced neurite growth activity and viability | 0.1 | significantly more neurite outgrowth promotion |  |
| O=C(CCCC(=NO)n1c2ccccc2c2ccccc21)NO [Compound 10, 5-(9H-Carbazol-9-yl)-N-hydroxy-5-(hydroxyimino)pentanamide] | reduced neurite growth activity and viability | 0.1 | significantly more neurite outgrowth promotion |  |
| O=C(CCCCC(=NO)n1c2ccccc2c2ccccc21)NO [Compound 11, 6-(9H-Carbazol-9-yl)-N-hydroxy-6-(hydroxyimino)hexanamide] | reduced neurite growth activity and viability | 0.1 | significantly more neurite outgrowth promotion |  |
| CNCCC(Oc1ccc(C(F)(F)F)cc1)c1ccccc1 (stereo not drawn) [fluoxetine, reference compound] |  |  |  | freezing duration (social interaction test) (Zebrafish; compound 5 (10, 25, 50 mg/kg tested), fluoxetine 15 mg/kg): trend of decreased freezing duration |
| CN1CCc2c(c3ccccc3n2Cc2ccc(C(=O)NO)cc2)C1 [tubastatin-A, reference compound] | reduced neurite growth activity and viability | 10 | significantly more neurite outgrowth promotion |  |
| O=C(CCCCCCC(=O)Nc1ccccc1)NO [vorinostat, suberoylanilide hydroxamic acid, reference compound] | reduced neurite growth activity and viability | 1 |  |  |

From publication PMC6811854 (ACS Omega, 2019)
